Drawing on ChEMBL document CHEMBL1121548, “Structure-activity relationships of pyrrole amidine antiviral antibiotics. 2. Preparation of mono- and tripyrrole derivatives of congocidine” (1980), this text covers Inhibition, inhibition and Concentration for seven molecules.

Where only a bound is given, the exact number is not on record here.

The test system of experiment [1] is BSC-1. Description: Evaluation of titer of virus progeny produced in untreated infected cells and in cells treated with the compound by plaque assay on BSC-1 cells. The format is functional, Cercopithecidae. Further details: concentration or dose not given beside the values. In short, it runs like this: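 HSV type 1-infected cell cultures were exposed to drug at the maximal nontoxic concentration. Toxicity means cell death within 2 days of drug incubation at 37 °C; the maximal nontoxic level is the concentration whose twofold increase causes toxicity. Progeny virus titer was determined by plaque assay on BSC-1 cells. Yield is expressed as a percentage of the untreated infected-cell yield (taken as 100%).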

Experiment [2] concerns Nucleic Acid. The experiment in a line: In vitro ability to inhibit HSV DNA polymerase activity in vitro using activated calf thymus DNA as atemplate at dose 100 ug/mL. The format is nucleic-acid assay. The conditions noted are these: herpes simplex virus.
The subject of experiment [3] is Nucleic Acid. The experiment in a line: In vitro ability to inhibit HSV DNA polymerase activity in vitro using activated calf thymus DNA as atemplate at dose 200 ug/mL. It counts as nucleic-acid assay. The conditions noted are these: herpes simplex virus.
In experiment [4] the test system is Nucleic Acid. Description: In vitro ability to inhibit HSV DNA polymerase activity in vitro using activated calf thymus DNA as atemplate at dose 25 ug/mL. It counts as nucleic-acid assay. The conditions noted are these: herpes simplex virus.
Experiment [5] deals with Nucleic Acid. The experiment in a line: In vitro ability to inhibit HSV DNA polymerase activity in vitro using activated calf thymus DNA as atemplate at dose 400 ug/mL. The conditions noted are these: herpes simplex virus. It counts as nucleic-acid assay.
Experiment [6] has as its system Nucleic Acid. Description: In vitro ability to inhibit HSV DNA polymerase activity in vitro using activated calf thymus DNA as atemplate at dose 50 ug/mL. The format is nucleic-acid assay. The settings on record: herpes simplex virus.
For experiment [7], the system named is Human alphaherpesvirus 1. The experiment in a line: Compound were tested for their ability to inhibit HSV replication at their maximal nontoxic concentration. The conditions noted are these: herpes simplex virus.
Experiment [8] has as its system Human alphaherpesvirus 1. The experiment in a line: In vitro ability to inhibit synthesis of herpes simplex virus (HSV) DNA in isolated nuclei at dose 50 ug/mL.
Experiment [9] relates to Human alphaherpesvirus 1. Description: In vitro ability to inhibit synthesis of herpes simplex virus (HSV) DNA in isolated nuclei at dose 25 ug/mL.
For experiment [10], the system named is Human alphaherpesvirus 1. Description: In vitro ability to inhibit synthesis of herpes simplex virus (HSV) DNA in isolated nuclei at dose 400 ug/mL.
In experiment [11] the test system is Human alphaherpesvirus 1. Description: In vitro ability to inhibit synthesis of herpes simplex virus (HSV) DNA in isolated nuclei at dose 200 ug/mL.
In experiment [12] the test system is Human alphaherpesvirus 1. The experiment in a line: In vitro ability to inhibit synthesis of herpes simplex virus (HSV) DNA in isolated nuclei at dose 100 ug/mL.
For experiment [13], the system named is Human alphaherpesvirus 2. Description: Compound were tested for their ability to inhibit HSV replication at their maximal nontoxic concentration; 400 ug/mL of the drug was not toxic. The conditions noted are these: herpes simplex virus. It counts as functional, organism-based.

For `Cl.Cn1cc(NC(=O)c2cc(NC(=O)c3cc(NC(=O)CN=C(N)N)cn3C)cn2C)cc1C(=O)NCCC#N`, in experiment [1], the Inhibition is 93.14%. The inhibition in experiment [2] was 68%; in experiment [3], 79%; in experiment [4], 12%; in experiment [5], 91%; in experiment [6], 35%. The same molecule yielded a Concentration in [7] of 50 µg/mL. The molecule further registered an inhibition at 50 µg/mL in experiment [8] of 68%. Moreover, in experiment [9], at 25 µg/mL the inhibition was 56%. The molecule also had an inhibition at 400 µg/mL in [10] of 89%. Also, in [11], at 200 µg/mL the inhibition was 87%.

For the molecule `Cl.Cl.Cn1cc(NC(=O)c2cc(NC(=O)c3cc(NC=O)cn3C)cn2C)cc1C(=O)NCCC(=N)N`, the Inhibition in [1] turned out to be 99.7%. Moreover, the inhibition in experiment [2] amounted to 85%; in experiment [3] it was 98%; in experiment [4] it was 20%; in experiment [5], 99%; in experiment [6], 62%. The Concentration in experiment [7] worked out at 25 µg/mL. In experiment [8], at 50 µg/mL the inhibition was 85%. In experiment [9], this molecule displayed an inhibition at 25 µg/mL of 79%. The molecule also displayed an inhibition at 100 µg/mL in [12] of 89%. In experiment [10], this molecule showed an inhibition at 400 µg/mL of 98%. In experiment [11], this molecule returned an inhibition at 200 µg/mL of 95%.

With `Cl.Cl.Cn1cc(NC(=O)c2cc(NC(=O)c3cc(NC(=O)CN=C(N)N)cn3C)cn2C)cc1C(=O)NCCC(=N)N`, the Inhibition in experiment [1] is on record as 99.7%. The inhibition in [2] came to 93%; in experiment [3], 94%; in experiment [4] it was 25%; in experiment [5], 99%; in [6], 64%. The molecule further registered a Concentration in [7] of 25 µg/mL. In addition, testing at 50 µg/mL in experiment [8] gave an inhibition of 84%. For the same molecule, in [9], the inhibition at 25 µg/mL was determined as 78%. This molecule returned an inhibition at 100 µg/mL in [12] of 92%. This molecule also registered an inhibition at 400 µg/mL in experiment [10] of 97%. In experiment [11], this molecule gave an inhibition at 200 µg/mL of 97%.

In experiment [1], `CC(CC(=N)N)NC(=O)c1cc(NC(=O)c2cc(NC(=O)c3cc(NC(=O)CN=C(N)N)cn3C)cn2C)cn1C.Cl.Cl` (stereo not drawn) displayed an Inhibition of 99.3%. Moreover, the inhibition turned out to be 83% in experiment [2]; 96% in [3]; 26% in experiment [4]; 97% in [5]; 59% in experiment [6]. Also, in [7], the Concentration is 10 µg/mL. Further, in experiment [8], testing at 50 µg/mL gave an inhibition of 73%. In [9], the inhibition at 25 µg/mL came to 56%. Also, testing at 100 µg/mL in experiment [12] gave an inhibition of 83%. In experiment [10], 400 µg/mL produced 97% inhibition. Moreover, in experiment [11], at 200 µg/mL the inhibition was 91%.

Molecule `CC(CC#N)NC(=O)c1cc(NC(=O)c2cc(NC(=O)c3cc(NC(=O)CN=C(N)N)cn3C)cn2C)cn1C.Cl` (stereo not drawn) showed an Inhibition in [1] of 90.9%. Besides, the Concentration in experiment [13] is > 400 µg/mL.

As for `Cl.Cl.Cn1cc(NC(=O)c2cc(NC(=O)CNC(=N)N)cn2C)cc1C(=O)NCCC(=N)N` [CONGOCIDINE], the Inhibition in experiment [1] came to 98.1%. Further, the inhibition in experiment [2] turned out to be 78%; in experiment [3] it was 90%; in experiment [4], 30%; in [5], 93%; in [6], 61%. The molecule also returned a Concentration in experiment [7] of 5 µg/mL. In [8], this molecule yielded an inhibition at 50 µg/mL of 67%. In addition, in experiment [9], at 25 µg/mL the inhibition was 64%. In addition, at 100 µg/mL the inhibition in experiment [12] was 61%. The molecule further had an inhibition at 400 µg/mL in experiment [10] of 88%. Testing at 200 µg/mL in [11] gave an inhibition of 71%.

`Cl.Cl.Cn1cc(NC(=O)c2cc(NC(=O)c3cc(NC(=O)CN=C(N)N)cn3C)cn2C)cc1C(=O)NCC(=N)N` gave an Inhibition in experiment [1] of 99.7%. Further, the inhibition in experiment [2] turned out to be 89%; in experiment [3] it was 99%; in [4], 39%; in [5], 99%; in experiment [6], 83%. For the same molecule, the Concentration in [7] came to 100 µg/mL.
